Columns and labels:
Assay type in all cases: toxicity, cell-based
Fibroblast = assay: Incucyte cell viability with human fibroblast; conditions: 10 µM, compound concentration 10 uM; also: filed as whole numbers so only -1 and 0 and 1 occur
U2OS [1] = assay: Incucyte cell viability with U2OS; conditions: human, 10 µM, compound concentration 10 uM; also: filed as whole numbers so only -1 and 0 and 1 occur
HEK-293T = assay: Incucyte cell viability with HEK293T; conditions: human, 10 µM, compound concentration 10 uM; also: filed as whole numbers so only -1 and 0 and 1 occur
U2OS [2] = assay: Multiplex assay against U2OS; conditions: human
Method in brief: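 Cells stained live at seeding with Hoechst33342, BioTracker Green Microtubule Cytoskeleton Dye, MitoTracker Red and Annexin V Alexa Fluor 680 were imaged on a CQ1 microscope at 37°C and 5% CO2 after compound addition. Their classification by CellPathfinder machine-learning gating ran from Hoechst high-intensity objects versus normal cells, to healthy, pyknosed or fragmented nuclei among normal cells, to mitotic or apoptotic among pyknosed cells. Tubulin, mitochondrial-mass and membrane-permeability phenotypes are per cents of healthy-nucleus cells.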

[3] = 0 h, replicate number 1, timepoint 0 hours
[4] = 6 h, replicate number 2, timepoint 6 hours
[5] = 12 h, replicate number 1, timepoint 12 hours
[6] = 18 h, replicate number 1, timepoint 18 hours
[7] = 24 h, replicate number 1, timepoint 24 hours
[8] = 12 h, 1 µM, compound concentration 1 uM, replicate 1
[9] = 12 h, 1 µM, compound concentration 1 uM, replicate 2
[10] = 12 h, 10 µM, compound concentration 10 uM, replicate 1
[11] = 12 h, 10 µM, compound concentration 10 uM, replicate 2
[12] = 24 h, 1 µM, compound concentration 1 uM, replicate 1
[13] = 24 h, 1 µM, compound concentration 1 uM, replicate 2
[14] = 24 h, 10 µM, compound concentration 10 uM, replicate 1
[15] = 24 h, 10 µM, compound concentration 10 uM, replicate 2
[16] = 48 h, 1 µM, compound concentration 1 uM, replicate 1
[17] = 48 h, 1 µM, compound concentration 1 uM, replicate 2
[18] = 48 h, 10 µM, compound concentration 10 uM, replicate 1
[19] = 48 h, 10 µM, compound concentration 10 uM, replicate 2

CCc1cc2c(cc1CC)CC(NC[C@H](O)c1ccc(O)c3[nH]c(=O)ccc13)C2 [INDACATEROL]
Growth Rate (Fibroblast; [3]): 1
Growth Rate (Fibroblast; [4]): 0
Growth Rate (Fibroblast; [5]): 0
Growth Rate (Fibroblast; [6]): 0
Growth Rate (Fibroblast; [7]): 0
Growth Rate (U2OS [1]; [3]): 1
Growth Rate (U2OS [1]; [4]): 1
Growth Rate (U2OS [1]; [5]): 1
Growth Rate (U2OS [1]; 12 h, replicate number 2, timepoint 12 hours): 0
Growth Rate (U2OS [1]; [6]): 0
Growth Rate (U2OS [1]; [7]): 0
Growth Rate (HEK-293T; [3]): 0
Growth Rate (HEK-293T; 6 h, replicate number 1, timepoint 6 hours): 0
Growth Rate (HEK-293T; [5]): 0
Growth Rate (HEK-293T; [6]): 0
Growth Rate (HEK-293T; [7]): 0
Population Apoptotic (%) (U2OS [2]; [8]): 41%
Population Fragmented Nuclei (%) (U2OS [2]; [8]): 10%
Population Healthy Nuclei (%) (U2OS [2]; [8]): 76%
Population Hoechst High Intensity Objects (%) (U2OS [2]; [8]): 7%
Population Membrane Permeable-Phenotype (%) (U2OS [2]; [8]): 2%
Population Mitochondria Different-Phenotype (%) (U2OS [2]; [8]): 10%
Population Mitotic Cells (%) (U2OS [2]; [8]): 58%
Population Normal (%) (U2OS [2]; [8]): 92%
Population Pyknosed Nuclei (%) (U2OS [2]; [8]): 13%
Population Tubulin-Different-Phenotype (%) (U2OS [2]; [8]): 11%
Total Cell Count (U2OS [2]; [8]): 185
Population Apoptotic (%) (U2OS [2]; [9]): 33%
Population Fragmented Nuclei (%) (U2OS [2]; [9]): 3%
Population Healthy Nuclei (%) (U2OS [2]; [9]): 92%
Population Membrane Permeable-Phenotype (%) (U2OS [2]; [9]): 1%
Population Mitochondria Different-Phenotype (%) (U2OS [2]; [9]): 11%
Population Mitotic Cells (%) (U2OS [2]; [9]): 66%
Population Pyknosed Nuclei (%) (U2OS [2]; [9]): 4%
Population Tubulin-Different-Phenotype (%) (U2OS [2]; [9]): 14%
Total Cell Count (U2OS [2]; [9]): 71
Population Fragmented Nuclei (%) (U2OS [2]; [10]): 18%
Population Healthy Nuclei (%) (U2OS [2]; [10]): 54%
Population Hoechst High Intensity Objects (%) (U2OS [2]; [10]): 4%
Population Membrane Permeable-Phenotype (%) (U2OS [2]; [10]): 22%
Population Mitochondria Different-Phenotype (%) (U2OS [2]; [10]): 95%
Population Normal (%) (U2OS [2]; [10]): 95%
Population Pyknosed Nuclei (%) (U2OS [2]; [10]): 27%
Population Tubulin-Different-Phenotype (%) (U2OS [2]; [10]): 90%
Total Cell Count (U2OS [2]; [10]): 139
Population Apoptotic (%) (U2OS [2]; [11]): 68%
Population Fragmented Nuclei (%) (U2OS [2]; [11]): 15%
Population Healthy Nuclei (%) (U2OS [2]; [11]): 64%
Population Hoechst High Intensity Objects (%) (U2OS [2]; [11]): 6%
Population Membrane Permeable-Phenotype (%) (U2OS [2]; [11]): 23%
Population Mitochondria Different-Phenotype (%) (U2OS [2]; [11]): 98%
Population Mitotic Cells (%) (U2OS [2]; [11]): 31%
Population Normal (%) (U2OS [2]; [11]): 93%
Population Pyknosed Nuclei (%) (U2OS [2]; [11]): 19%
Population Tubulin-Different-Phenotype (%) (U2OS [2]; [11]): 88%
Total Cell Count (U2OS [2]; [11]): 71
Population Apoptotic (%) (U2OS [2]; [12]): 36%
Population Fragmented Nuclei (%) (U2OS [2]; [12]): 11%
Population Healthy Nuclei (%) (U2OS [2]; [12]): 74%
Population Hoechst High Intensity Objects (%) (U2OS [2]; [12]): 6%
Population Membrane Permeable-Phenotype (%) (U2OS [2]; [12]): 2%
Population Mitochondria Different-Phenotype (%) (U2OS [2]; [12]): 11%
Population Mitotic Cells (%) (U2OS [2]; [12]): 63%
Population Normal (%) (U2OS [2]; [12]): 93%
Population Pyknosed Nuclei (%) (U2OS [2]; [12]): 13%
Population Tubulin-Different-Phenotype (%) (U2OS [2]; [12]): 9%
Total Cell Count (U2OS [2]; [12]): 184
Population Apoptotic (%) (U2OS [2]; [13]): 14%
Population Fragmented Nuclei (%) (U2OS [2]; [13]): 4%
Population Healthy Nuclei (%) (U2OS [2]; [13]): 86%
Population Hoechst High Intensity Objects (%) (U2OS [2]; [13]): 3%
Population Membrane Permeable-Phenotype (%) (U2OS [2]; [13]): 0%
Population Mitochondria Different-Phenotype (%) (U2OS [2]; [13]): 10%
Population Mitotic Cells (%) (U2OS [2]; [13]): 85%
Population Normal (%) (U2OS [2]; [13]): 96%
Population Pyknosed Nuclei (%) (U2OS [2]; [13]): 9%
Population Tubulin-Different-Phenotype (%) (U2OS [2]; [13]): 12%
Total Cell Count (U2OS [2]; [13]): 73
Population Apoptotic (%) (U2OS [2]; [14]): 78%
Population Fragmented Nuclei (%) (U2OS [2]; [14]): 24%
Population Healthy Nuclei (%) (U2OS [2]; [14]): 43%
Population Hoechst High Intensity Objects (%) (U2OS [2]; [14]): 4%
Population Membrane Permeable-Phenotype (%) (U2OS [2]; [14]): 50%
Population Mitochondria Different-Phenotype (%) (U2OS [2]; [14]): 96%
Population Mitotic Cells (%) (U2OS [2]; [14]): 21%
Population Normal (%) (U2OS [2]; [14]): 95%
Population Pyknosed Nuclei (%) (U2OS [2]; [14]): 32%
Population Tubulin-Different-Phenotype (%) (U2OS [2]; [14]): 79%
Total Cell Count (U2OS [2]; [14]): 174
Population Apoptotic (%) (U2OS [2]; [15]): 89%
Population Fragmented Nuclei (%) (U2OS [2]; [15]): 11%
Population Healthy Nuclei (%) (U2OS [2]; [15]): 67%
Population Hoechst High Intensity Objects (%) (U2OS [2]; [15]): 6%
Population Membrane Permeable-Phenotype (%) (U2OS [2]; [15]): 59%
Population Mitochondria Different-Phenotype (%) (U2OS [2]; [15]): 100%
Population Mitotic Cells (%) (U2OS [2]; [15]): 10%
Population Normal (%) (U2OS [2]; [15]): 93%
Population Pyknosed Nuclei (%) (U2OS [2]; [15]): 20%
Population Tubulin-Different-Phenotype (%) (U2OS [2]; [15]): 86%
Total Cell Count (U2OS [2]; [15]): 78
Population Apoptotic (%) (U2OS [2]; [16]): 45%
Population Fragmented Nuclei (%) (U2OS [2]; [16]): 7%
Population Healthy Nuclei (%) (U2OS [2]; [16]): 78%
Population Hoechst High Intensity Objects (%) (U2OS [2]; [16]): 4%
Population Membrane Permeable-Phenotype (%) (U2OS [2]; [16]): 2%
Population Mitotic Cells (%) (U2OS [2]; [16]): 54%
Population Normal (%) (U2OS [2]; [16]): 95%
Population Pyknosed Nuclei (%) (U2OS [2]; [16]): 14%
Population Tubulin-Different-Phenotype (%) (U2OS [2]; [16]): 6%
Total Cell Count (U2OS [2]; [16]): 181
Population Apoptotic (%) (U2OS [2]; [17]): 0%
Population Fragmented Nuclei (%) (U2OS [2]; [17]): 6%
Population Healthy Nuclei (%) (U2OS [2]; [17]): 87%
Population Hoechst High Intensity Objects (%) (U2OS [2]; [17]): 5%
Population Membrane Permeable-Phenotype (%) (U2OS [2]; [17]): 8%
Population Mitochondria Different-Phenotype (%) (U2OS [2]; [17]): 12%
Population Mitotic Cells (%) (U2OS [2]; [17]): 100%
Population Normal (%) (U2OS [2]; [17]): 94%
Population Pyknosed Nuclei (%) (U2OS [2]; [17]): 5%
Population Tubulin-Different-Phenotype (%) (U2OS [2]; [17]): 11%
Total Cell Count (U2OS [2]; [17]): 69
Population Apoptotic (%) (U2OS [2]; [18]): 84%
Population Fragmented Nuclei (%) (U2OS [2]; [18]): 23%
Population Healthy Nuclei (%) (U2OS [2]; [18]): 30%
Population Hoechst High Intensity Objects (%) (U2OS [2]; [18]): 9%
Population Membrane Permeable-Phenotype (%) (U2OS [2]; [18]): 38%
Population Mitochondria Different-Phenotype (%) (U2OS [2]; [18]): 96%
Population Mitotic Cells (%) (U2OS [2]; [18]): 15%
Population Normal (%) (U2OS [2]; [18]): 90%
Population Pyknosed Nuclei (%) (U2OS [2]; [18]): 45%
Population Tubulin-Different-Phenotype (%) (U2OS [2]; [18]): 73%
Total Cell Count (U2OS [2]; [18]): 239
Population Apoptotic (%) (U2OS [2]; [19]): 73%
Population Fragmented Nuclei (%) (U2OS [2]; [19]): 9%
Population Healthy Nuclei (%) (U2OS [2]; [19]): 53%
Population Hoechst High Intensity Objects (%) (U2OS [2]; [19]): 16%
Population Membrane Permeable-Phenotype (%) (U2OS [2]; [19]): 49%
Population Mitochondria Different-Phenotype (%) (U2OS [2]; [19]): 100%
Population Mitotic Cells (%) (U2OS [2]; [19]): 26%
Population Normal (%) (U2OS [2]; [19]): 83%
Population Pyknosed Nuclei (%) (U2OS [2]; [19]): 37%
Population Tubulin-Different-Phenotype (%) (U2OS [2]; [19]): 67%
Total Cell Count (U2OS [2]; [19]): 122
